# According to ChEMBL document CHEMBL1128451, “Synthesis and anti-DNA viral activities in vitro of certain 2,4-disubstituted-7-(2-deoxy-2-fluoro-beta-D-arabinofuranosyl)pyrrolo[2,3-d d pyrimidine nucleosides” (J Med Chem, 1995):
# Columns and labels:
# [1] = Anti viral activity against 2.2.15 cells (concentration required to reduce the log phase cell growth by 50%).; format: cell-based; conditions: human, 2.2.15 cells (HepG2-derived); read-out: TC50 (the source's name)
# Summary of the method: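 Growing 2.2.15/HepG2 cells at 1.7×10^4/well, subconfluent on collagen-coated plates, given compound dilutions in quadruplicate. Drug medium refreshed every second day. Proliferation read on days 0, 4, 8 and 12; TC50 is the concentration giving 50% inhibition of proliferation after 12 days' exposure. Mean of three or more experiments.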
# [2] = system: HepG2; assay: Ability to inhibit the episomal HBV-DNA in 2.2.15 cells.; format: functional, cell-based; conditions: Homo sapiens
# [3] = system: Vero; assay: Ability to inhibit the Cytopathic effect of HSV-2 in vero cells.; format: functional, cell-based; conditions: Chlorocebus sabaeus
# [4] = system: Vero; assay: Ability to inhibit the Cytopathic effect of HSV-1 in vero cells.; format: functional, cell-based; conditions: Chlorocebus sabaeus
# [5] = system: MRC5; assay: Anti HCMV (human cytomegalovirus) activity in MRC-5 cells infected with […] strain of HCMV (plaque reduction assay).; format: functional, cell-based
# [6] = Visual cytotoxicity of stationary MRC-5 cells, median toxic concentration is evaluated by anti HCMV plaque reduction assay performed in MRC-5 cells using the AD169 strain of HCMV; format: cell-based, MRC5; conditions: human, read-out: TC50 (the source's name)
# Summary of the method: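 Stationary uninfected MRC-5 cells scored visually for cytotoxicity from 0 (none at 20-fold magnification) to 4 (cell sheet nearly destroyed); median toxic concentration reported.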
# [7] = system: MRC5; assay: Plaque reduction performed using the DHPG- resistant D16 strain of HCMV in MRC-5 cell line; format: functional, cell-based; conditions: Homo sapiens
# Summary of the method: (§1)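 Plaque reduction in MRC-5 cells, grown in MEM(E) with 10% FBS and passaged 1:2, infected with the DHPG-resistant D16 HCMV strain, a viral polymerase mutant. IC50 is the concentration reducing plaques by 50%, derived from a regression line of inhibition versus log concentration. Ganciclovir served as the positive control.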
# [8] = Visual cytotoxicity of stationary MRC-5 cells, median toxic concentration is evaluated by plaque reduction assay performed in DHPG- resistant D16 strain of HCMV; format: cell-based, MRC5; conditions: human, read-out: TC50 (the source's name)
# Summary of the method: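 Uninfected stationary MRC-5 cells were scored by eye for cytotoxicity, from 0 (none visible at 20-fold magnification) to 4 (cell sheet nearly destroyed). The value is the median toxic concentration.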
# [9] = system: HFF; assay: Plaque reduction and cytotoxicity performed in HFF cell line Hs 68; format: functional, cell-based; conditions: Homo sapiens
# [10] = Visual cytotoxicity of […], median toxic concentration is evaluated by plaque reduction assay performed in HFF Cell line Hs 68; format: cell-based; conditions: human
# [11] = Anti viral activity against Vero cells (concentration required to reduce the log phase cell growth by 50%).; format: cell-based; conditions: chlorocebus sabaeus, read-out: TC50 (the source's name)
# Summary of the method: (§2)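 Log-phase Vero cells, 5000 cells per assay, exposed to compound for 4 days in quadruplicate. Growth measured by tetrazolium-based (CellTiter 96 aqueous) proliferation read-out; averaged data used to calculate TC50, the concentration reducing cell growth by 50%.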
# [12] = Anti viral activity against MRC-5 cells (concentration required to reduce the log phase cell growth by 50%).; format: cell-based, MRC5; conditions: human, read-out: TC50 (the source's name)
# Summary of the method: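 Growing MRC-5 cells; growth inhibition measured with the CellTiter 96 aqueous proliferation assay. TC50 is the concentration reducing log-phase cell growth by 50%.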
# [13] = Anti viral activity against vero cells (concentration required to reduce the log phase cell growth by 50%).; format: cell-based; conditions: chlorocebus sabaeus, read-out: TC50 (the source's name); summary of the method: as §2
# [14] = Visual cytotoxicity of […], median toxic concentration is evaluated by anti HCMV plaque reduction assay performed in HFF Cell line Hs 68; format: cell-based; conditions: human, read-out: TC50 (the source's name)
# [15] = system: HFF; assay: Anti HCMV(human cytomegalovirus) activity in HFF cell line Hs 68 infected with […] strain of HCMV(plaque reduction assay).; format: functional, cell-based
# Summary of the method: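 HCMV AD169 plaque reduction in diploid human foreskin fibroblast line Hs68, grown in MEM(E) with 10% FBS and passaged 1:2. IC50 is the concentration cutting plaque number by 50%, calculated by linear regression of inhibition against log drug concentration. Values are averages of three or more experiments. Ganciclovir was the positive control.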
# [16] = Visual cytotoxicity of stationary HFF Cell line Hs68, median toxic concentration is evaluated by anti HCMV plaque reduction assay performed in HFF Cell line Hs 68; format: cell-based; conditions: human, read-out: TC50 (the source's name)
# Summary of the method: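 Stationary uninfected HFF Hs68 cells scored visually for cytotoxicity from 0 (none at 20-fold magnification) to 4 (cell sheet nearly destroyed); median toxic concentration reported.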
# [17] = system: HFF; assay: Anti HCMV(human cytomegalovirus) activity in MRC-5 cells infected with DHPG-resistant D16 strain of HCMV(plaque reduction assay).; format: functional, cell-based; summary of the method: as §1
IC50 [2] [µg/mL],Compound,GI50 [1] [µg/mL],IC50 [5] [µg/mL],CC50 [6] [µg/mL],also measured
> 30,Nc1nc(N)c2ccn(C3OC(CO)CC3F)c2n1 (stereo unspecified),149,> 100,> 100,IC50 [3]: > 100 µg/mL; IC50 [4]: > 100 µg/mL
–,Nc1nc(Cl)c2ccn([C@@H]3O[C@H](CO)[C@@H](O)[C@@H]3F)c2n1,–,> 100,32,–
–,NC1=NC(=S)C2C=CN([C@@H]3O[C@H](CO)[C@@H](O)[C@@H]3F)C2=N1 (stereo partly specified),–,> 50,> 50,–
–,COc1nc(N)nc2c1ccn2[C@@H]1O[C@H](CO)[C@@H](O)[C@@H]1F,–,> 100,> 100,–
–,NSc1nc(N)nc2c1ccn2[C@@H]1O[C@H](CO)[C@@H](O)[C@@H]1F,–,> 100,> 100,–
–,Nc1ncc2ccn([C@@H]3O[C@H](CO)[C@@H](O)C3F)c2n1 (stereo partly specified),–,16,> 100,–
–,Nc1nc([SeH])c2ccn([C@@H]3O[C@H](CO)[C@@H](O)[C@@H]3F)c2n1,–,10,178,–
60,Nc1nc2c(ccn2[C@@H]2O[C@H](CO)[C@@H](O)[C@@H]2F)c(=O)[nH]1,> 100,51,> 100,–
–,Nc1ncc2c(n1)N([C@@H]1O[C@H](CO)[C@@H](O)[C@@H]1F)CC2,–,> 100,32,–
–,Nc1nc2c(ncn2COC(CO)CO)c(=O)[nH]1 [GANCICLOVIR],–,3.2,> 1000,CC50 [13]: 270 µg/mL; CC50 [14]: > 1000 µg/mL; IC50 [15]: 4.4 µg/mL; CC50 [16]: > 1000 µg/mL; IC50 [17]: 52 µg/mL; GI50 [12]: > 500 µg/mL
2.1,Nc1ccn([C@H]2CC[C@@H](CO)O2)c(=O)n1 [ZALCITABINE],64,–,–,–

Compound,IC50 [2] [µg/mL],GI50 [1] [µg/mL],IC50 [5] [µg/mL],CC50 [6] [µg/mL],also measured
Nc1nc(N)c2ccn([C@@H]3O[C@H](CO)[C@@H](O)[C@@H]3F)c2n1,0.7,630,3.7,> 100,IC50 [7]: 11 µg/mL; CC50 [8]: > 100 µg/mL; IC50 [9]: 3.4 µg/mL; IC50 [3]: 6.3 µg/mL; CC50 [10]: > 1000 µg/mL; IC50 [4]: 4.1 µg/mL; CC50 [11]: 53 µg/mL; GI50 [12]: 11.4 µg/mL
